Reference: publication PMC5974556 (ChemistryOpen, 2018)
In brackets after ≈: the same amount, converted by molar mass. Where a name gives a salt, the structure may show the parent alone. Marks after values point to notes of the source that are not given here.

How the values were obtained:
Caco‐2 cells [1] = experiment: Intracellular ROS; format: cell-based, human; settings: protein content normalization, mean±SD, n≥3
Procedure, shortened: (§1)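 Cells grown in DMEM+glutamax with 1% NEAA, 1% P/S and 10% FBS at 37 °C, 10% CO2. Seeded at 2×10^4 cells/well for 24 h, then confluent cells were exposed to test compound at 1 or 10 µM in serum-free medium, with NAC as control. Cells were washed, loaded with DCFH-DA for 30 min, then kept 1 h in phenol red-free DMEM. Fluorescence read at ex 485/em 535 nm, normalised to same-well SRB protein (490 nm) and given as % of untreated cells. Mean ± SD, n≥3; two-tailed t-test with unequal variances.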

HT‐29 cells [2] = experiment: Protein content; format: cell-based; settings: Homo sapiens, HT-29, 72 h, read-out: HT‐29 IC50 SRB
Procedure, shortened: (§2)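 Seeded 2×10^4 cells per well for 24 h, then treated with or without test compound for three days, in triplicate. Fixed with 50% TCA for 1 h at 4 °C, washed and dried. Stained 30 min at 4 °C with 0.4% sulforhodamine B in 1% acetic acid, rinsed with 1% acetic acid. Dye redissolved in Tris buffer, absorbance read at 490 nm. Doxorubicin control; MTT and SRB data pooled, mean ± SD, n≥6.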

[3] = Water solubility, shake flask method in 0.1 M phosphate buffer pH 6.8; format: physicochemical; settings: 37 °C, pH 6.8, aqueous buffer, thermodynamic from solid
Procedure, shortened: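 Excess solid added to 1 mL sodium phosphate buffer, pH 6.8. Two conditions: 90 min sonication at 37 °C, or 30 min sonication at 37 °C, 23 h shaking at 300 rpm, then 30 min sonication. Centrifuged 14000 rpm for 5 min, filtered (0.2 µm) at 37 °C and diluted in DMSO. Quantified by LC at maximum absorbance against standard curves; independent triplicates.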

Caco‐2 cells [4] = experiment: Protein content; format: cell-based; settings: Homo sapiens, Caco-2, 72 h, read-out: Caco‐2 IC50 SRB
Procedure, shortened: as §2

HepG2 cells [5] = experiment: Intracellular ROS; format: cell-based; settings: Homo sapiens; for activity at 1 µM: HepG2, read-out: Intracellular ROS, percentage compared to the untreated control cells (ROS/SRB), HepG2, 1 μM; for activity at 10 µM: HepG2, read-out: Intracellular ROS, percentage compared to the untreated control cells (ROS/SRB), HepG2, 10 μM
Procedure, shortened: as §1

HT‐29 cells [6] = experiment: Intracellular ROS; format: cell-based; settings: Homo sapiens; for activity at 1 µM: HT-29, read-out: Intracellular ROS, percentage compared to the untreated control cells (ROS/SRB), HT‐29, 1 μM; for activity at 10 µM: HT-29, read-out: Intracellular ROS, percentage compared to the untreated control cells (ROS/SRB), HT‐29, 10 μM
Procedure, shortened: as §1

HepG2 cells [7] = experiment: Mitochondria activity; format: cell-based; settings: Homo sapiens, HepG2, 72 h, read-out: HepG2 IC50 MTT
Procedure, shortened: (§3)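 Cells kept in DMEM+glutamax with 1% NEAA, 1% P/S and 10% FBS at 37 °C, 10% CO2. Seeded 2×10^4 per well for 24 h, then exposed 72 h to test compound at various concentrations in serum-free medium, in triplicate. MTT (5 mg/mL in PBS) added for 2 h, formazan dissolved in DMSO, read at 570 nm. IC50 from % survival; doxorubicin control; MTT and SRB data pooled, mean ± SD, n≥6.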

HepG2 cells [8] = experiment: Protein content; format: cell-based; settings: Homo sapiens, HepG2, 72 h, read-out: HepG2 IC50 SRB
Procedure, shortened: as §2

EA.hy926 cells [9] = experiment: Protein content; format: cell-based; settings: Homo sapiens, EA.hy 926, 72 h, read-out: EA.hy926 IC50 SRB
Procedure, shortened: as §2

EA.hy926 cells [10] = experiment: Mitochondria activity; format: cell-based; settings: Homo sapiens, EA.hy 926, 72 h, read-out: EA.hy926 IC50 MTT
Procedure, shortened: as §3

HT‐29 cells [11] = experiment: Mitochondria activity; format: cell-based; settings: Homo sapiens, HT-29, 72 h, read-out: HT‐29 IC50 MTT
Procedure, shortened: as §3

EA.hy926 cells [12] = experiment: Intracellular ROS; format: cell-based; settings: Homo sapiens; for activity at 1 µM: EA.hy 926, read-out: Intracellular ROS, percentage compared to the untreated control cells (ROS/SRB), EA.hy926, 1 μM; for activity at 10 µM: EA.hy 926, read-out: Intracellular ROS, percentage compared to the untreated control cells (ROS/SRB), EA.hy926, 10 μM
Procedure, shortened: as §1

Caco‐2 cells [13] = experiment: Mitochondria activity; format: cell-based; settings: Homo sapiens, Caco-2, 72 h, read-out: Caco‐2 IC50 MTT
Procedure, shortened: as §3

[14] = Ferric reducing antioxidant power; settings: chemical antioxidant capacity, n=3
Procedure, shortened: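 FRAP reagent made from acetate buffer, TPTZ in ethanol and FeCl3·6H2O in dilute HCl, mixed 10:1:1, with TPTZ and iron solutions fresh daily. Sample mixed with reagent 1:9, absorbance read at 593 nm after 4 min. Values expressed as Trolox equivalents by linear regression on a Trolox standard curve; α-tocopherol positive control.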

Row | Intracellular ROS, percentage compared to the untreated control cells (ROS/SRB), Caco‐2, 1 μM (Caco‐2 cells [1]) | Intracellular ROS, percentage compared to the untreated control cells (ROS/SRB), Caco‐2, 10 μM (Caco‐2 cells [1]) | solubility at 90 min [3] [µM] | solubility at 24 h [3] [µM] | IC50 (Caco‐2 cells [4]) [µM] | IC50 (HepG2 cells [7]) [µM] | IC50 (HepG2 cells [8]) [µM] | IC50 (Caco‐2 cells [13]) [µM] | SMILES | IC50 (HT‐29 cells [2]) [µM] | activity at 1 µM (HepG2 cells [5]) [%] | activity at 10 µM (HepG2 cells [5]) [%] | activity at 1 µM (HT‐29 cells [6]) [%] | activity at 10 µM (HT‐29 cells [6]) [%] | IC50 (EA.hy926 cells [9]) [µM] | IC50 (EA.hy926 cells [10]) [µM] | IC50 (HT‐29 cells [11]) [µM] | activity at 1 µM (EA.hy926 cells [12]) [%] | activity at 10 µM (EA.hy926 cells [12]) [%] | FRAP [14] [Trolox equiv per μM]
1 | 109.8±7.4% | 114.7±3.1^[b] % | 168 ± 6 (≈ 56.2 µg/mL) | 303 ± 16 (≈ 101 µg/mL) | 31.6 ± 9 | 26.2 ± 0.3 | 20.8 ± 1.5 | 45.3 ± 10.5 | CC(C)CNC(=C\C(=O)/C=C/c1cccnc1)/C=C/c1cccnc1 [5 a, (1E,4Z,6E)‐5‐Isobutylamino‐1,7‐di(pyridin‐3‐yl)hepta‐1,4,6‐trien‐3‐one] | 30.9 ± 10.9 | 90.7 ± 13.7 | 94 ± 4.6 | 103 ± 11.1 | 84.1 ± 2.5 | 35.9 ± 7.2 | 33 ± 9.5 | 37.6 ± 1.8 | 88.7 ± 9.3 | 93.4 ± 14.6 | 0.03
2 | 101.3±0.9% | 117.7±5.6^[b] % | 11.3 ± 0.6 (≈ 4.06 µg/mL) | 12.2 ± 0.6 (≈ 4.39 µg/mL) | 60.8 ± 6 | > 75 | > 75 | 65.6 ± 2.1 | O=C(/C=C(/C=C/c1cccnc1)NC1CCCCC1)/C=C/c1cccnc1 [5 b, (1E,4Z,6E)‐5‐Cyclohexylamino‐1,7‐di(pyridin‐3‐yl)hepta‐1,4,6‐trien‐3‐one] | 19.4 ± 0.9 | 92.3 ± 7.8 | 98.8 ± 4.6 | 93.7 ± 13.2 | 90.6 ± 2.8 | 53 ± 1.9 | 40.2 ± 1.4 | 36.4 ± 7.9 | 89.1 ± 4.2 | 114 ± 9.5 | 0.00
3 | 102.4±8.8% | 243.2±17.5^[b] % | 895 ± 18 (≈ 300 µg/mL) | 2280 ± 174 (≈ 766 µg/mL) | 49.1 ± 0.6 | 56.7 ± 3.7 | 66.4 ± 1.3 | 53.8 ± 0.6 | COCCNC(=C\C(=O)/C=C/c1cccnc1)/C=C/c1cccnc1 [5 c, (1E,4Z,6E)‐5‐(2‐Methoxyethylamino)‐1,7‐di(pyridin‐3‐yl)hepta‐1,4,6‐trien‐3‐one] | 46 ± 15.8 | 94.8 ± 4 | 88.4 ± 5.3 | 100 ± 5.8 | 88.1 ± 3.6 | 63 ± 8.3 | 60 ± 10.5 | 55.3 ± 12.5 | 83.7 ± 6.7 | 89.5 ± 2.7 | 0.00
4 | – | – | – | – | 12.1 ± 0.8 | 5.5 ± 1.4 | 2.5 ± 1.2 | 11.1 ± 1 | COc1cccc2c1C(=O)c1c(O)c3c(c(O)c1C2=O)C[C@@](O)(C(=O)CO)C[C@@H]3O[C@H]1C[C@H](N)[C@H](O)[C@H](C)O1 [Dox, doxorubicin hydrochloride, reference compound] | 3.5 ± 0.4 | – | – | – | – | 1.4 ± 0.3 | 1.4 ± 0.5 | 4 ± 0.9 | – | – | –
5 | 55.7±5.8^[c] % | 47.8±2.6^[c] % | – | – | > 75 | – | – | > 75 | CC(=O)N[C@@H](CS)C(=O)O [N‐acetyl‐L‐cysteine, reference compound] | – | 73.1 ± 2.7 | 70.5 ± 3.1 | 90.1 ± 12 | 87.7 ± 3.7 | – | – | – | 79.6 ± 11.1 | 79.6 ± 7.4 | –
6 | – | – | – | – | – | – | – | – | Cc1c(C)c2c(c(C)c1O)CC[C@@](C)(CCC[C@H](C)CCC[C@H](C)CCCC(C)C)O2 [α‐tocopherol, reference compound] | – | – | – | – | – | – | – | – | – | – | 0.76
